# Assay results reported in ChEMBL document CHEMBL1287652, “QSAR modeling, synthesis and bioassay of diverse leukemia RPMI-8226 cell line active agents” (2010).
# Columns and labels:
# Type in all cases: functional
# SF-268 = assay: Antitumor activity against human SF268 cells after 48 hrs by sulforhodamine B assay; conditions: SF-268, 48 h
# Summary of the method: (§1)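 Cells were cultured in RPMI-1640 (5% FBS, 2 mM L-glutamine), pre-incubated for 24 h with time-zero plates TCA-fixed, then exposed for 48 h to five serial dilutions. The SRB read-out at 515 nm used time-zero, control and test absorbances. GI50 solves [(Ti−Tz)/(C−Tz)]×100 = 50 (net protein increase). TGI is the concentration giving 100% growth inhibition.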
# DU-145 = assay: Antitumor activity against human DU145 cells after 48 hrs by sulforhodamine B assay; conditions: DU-145, 48 h
# Summary of the method: (§2)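 Cells were grown in RPMI-1640 with 5% FBS and 2 mM L-glutamine, plated at 5000–40,000 cells/well, and preincubated for 24 h. A time-zero plate was TCA-fixed. Compounds were added from DMSO stock at five concentrations for 48 h at 37 °C. Cells were fixed with TCA (adherent 10%, suspension 16%) and stained with SRB, and A515 was read. GI50 and TGI were calculated from Tz, control and test absorbances.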
# OVCAR-3 = assay: Antitumor activity against human OVCAR-3 cells after 48 hrs by sulforhodamine B assay; conditions: OVCAR-3, 48 h; summary of the method: as §1
# HT-29 = assay: Antitumor activity against human HT-29 cells after 48 hrs by sulforhodamine B assay; conditions: HT-29, 48 h; summary of the method: as §2
# SN12C = assay: Antitumor activity against human SN12C cells after 48 hrs by sulforhodamine B assay; summary of the method: as §1
# KM12 = assay: Antitumor activity against human KM12 cells after 48 hrs by sulforhodamine B assay; conditions: KM12, 48 h; summary of the method: as §2
# SW-620 = assay: Antitumor activity against human SW620 cells after 48 hrs by sulforhodamine B assay; conditions: SW-620, 48 h
# Summary of the method: (§3)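 Cells grown in RPMI-1640 with 5% FBS and 2 mM glutamine, plated and preincubated 24 h; time-zero plates TCA-fixed. Five-level serial dilutions added, 48 h at 37 °C. TCA fixation, SRB staining, absorbance 515 nm. GI50 derived from [(Ti−Tz)/(C−Tz)]×100 = 50; TGI is concentration giving 100% growth inhibition.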
# K562 = assay: Antitumor activity against human K562 cells after 48 hrs by sulforhodamine B assay; conditions: K562, 48 h; summary of the method: as §2
# OVCAR-4 = assay: Antitumor activity against human OVCAR4 cells after 48 hrs by sulforhodamine B assay; conditions: OVCAR-4, 48 h; summary of the method: as §1
# RXF 393 = assay: Antitumor activity against human RXF393 cells after 48 hrs by sulforhodamine B assay; conditions: RXF 393, 48 h; summary of the method: as §1
# [1] = Antitumor activity against human […] cells after 48 hrs by sulforhodamine B assay; conditions: RPMI-8226, 48 h; summary of the method: as §1
# SF-539 = assay: Antitumor activity against human SF539 cells after 48 hrs by sulforhodamine B assay; conditions: SF-539, 48 h; summary of the method: as §1
# A498 = assay: Antitumor activity against human A498 cells after 48 hrs by sulforhodamine B assay; conditions: A498, 48 h; summary of the method: as §2
# SNB-19 = assay: Antitumor activity against human SNB19 cells after 48 hrs by sulforhodamine B assay; conditions: SNB-19, 48 h; summary of the method: as §1
# MOLT-4 = assay: Antitumor activity against human MOLT4 cells after 48 hrs by sulforhodamine B assay; conditions: MOLT-4, 48 h; summary of the method: as §1
# NCI-H322M = assay: Antitumor activity against human NCI-H322M cells after 48 hrs by sulforhodamine B assay; summary of the method: as §1
# MDA-MB-435 = assay: Antitumor activity against human MDA-MB-435 cells after 48 hrs by sulforhodamine B assay; conditions: MDA-MB-435, 48 h; summary of the method: as §2
# UACC-257 = assay: Antitumor activity against human UACC257 cells after 48 hrs by sulforhodamine B assay; conditions: UACC-257, 48 h; summary of the method: as §3
# EKVX = assay: Antitumor activity against human EKVX cells after 48 hrs by sulforhodamine B assay; summary of the method: as §2
# SK-MEL-28 = assay: Antitumor activity against human SK-MEL-28 cells after 48 hrs by sulforhodamine B assay; conditions: SK-MEL-28, 48 h; summary of the method: as §1
# HOP-92 = assay: Antitumor activity against human HOP92 cells after 48 hrs by sulforhodamine B assay; conditions: HOP-92, 48 h; summary of the method: as §2
# NCI/ADR-RES = assay: Antitumor activity against human NCI/ADR-RES cells after 48 hrs by sulforhodamine B assay; summary of the method: as §1
# [2] = Antitumor activity against human […] cells at 10 uM after 48 hrs by sulforhodamine B assay relative to control; conditions: values are per cent of control
# Summary of the method: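 NCI panel lines were grown in RPMI-1640 with 5% FBS and 2 mM L-glutamine and seeded at 5000–40,000 cells/well according to doubling time. After 24 h at 37 °C, 5% CO2, one dose from a DMSO stock was added for 48 h. Cells were TCA-fixed (10% final adherent, 16% suspension), SRB-stained and read at 515 nm. Percent growth is relative to untreated control.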
# M14 = assay: Antitumor activity against human M14 cells after 48 hrs by sulforhodamine B assay; conditions: M14, 48 h; summary of the method: as §2
# BT-549 = assay: Antitumor activity against human BT549 cells after 48 hrs by sulforhodamine B assay; conditions: BT-549, 48 h; summary of the method: as §2
# [3] = Antitumor activity against human Hs 578T cells after 48 hrs by sulforhodamine B assay; summary of the method: as §2
# PC-3 = assay: Antitumor activity against human PC3 cells after 48 hrs by sulforhodamine B assay; conditions: PC-3, 48 h; summary of the method: as §1
# UACC-62 = assay: Antitumor activity against human UACC62 cells after 48 hrs by sulforhodamine B assay; conditions: UACC-62, 48 h; summary of the method: as §3
# HL-60(TB) = assay: Antitumor activity against human HL-60(TB) cells after 48 hrs by sulforhodamine B assay; conditions: HL-60, 48 h
# Summary of the method: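 NCI panel screen. Cells were grown in RPMI-1640 with 5% FBS and 2 mM L-glutamine, seeded at 5000–40,000 cells/well depending on doubling time, and preincubated 24 h at 37 °C in 5% CO2. Compound was diluted from a DMSO concentrate to five levels and given for 48 h. Settled cells were fixed with TCA (final 16%), stained with 0.4% SRB, and read at 515 nm. GI50 was taken from [(Ti−Tz)/(C−Tz)]×100 = 50.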
smiles,measurement,setting,value
COc1ccc(NC(=O)Nc2ccccc2OCCCOc2ccccc2NC(=O)Nc2ccc(OC)cc2)cc1,GI50,SF-268,7.3 µM
same,TGI,SF-268,> 100 µM
same,GI50,DU-145,> 100 µM
same,TGI,DU-145,> 100 µM
same,GI50,OVCAR-3,> 100 µM
same,TGI,OVCAR-3,> 100 µM
same,GI50,HT-29,> 100 µM
same,TGI,HT-29,> 100 µM
same,GI50,SN12C,> 100 µM
same,TGI,SN12C,> 100 µM
same,GI50,KM12,> 100 µM
same,TGI,KM12,> 100 µM
same,GI50,SW-620,> 100 µM
same,TGI,SW-620,> 100 µM
same,GI50,K562,31.7 µM
same,TGI,K562,> 100 µM
same,GI50,OVCAR-4,> 100 µM
same,TGI,OVCAR-4,> 100 µM
same,TGI,RXF 393,> 100 µM
same,GI50,[1],58.3 µM
same,TGI,[1],> 100 µM
same,GI50,SF-539,3.4 µM
same,TGI,SF-539,> 100 µM
same,GI50,A498,16 µM
same,TGI,A498,72.9 µM
same,GI50,SNB-19,4.3 µM
same,TGI,SNB-19,26.1 µM
same,GI50,MOLT-4,17.7 µM
same,TGI,MOLT-4,36.6 µM
same,GI50,NCI-H322M,> 100 µM
same,TGI,NCI-H322M,> 100 µM
same,GI50,MDA-MB-435,> 100 µM
same,TGI,MDA-MB-435,> 100 µM
same,GI50,UACC-257,> 100 µM
same,TGI,UACC-257,> 100 µM
same,GI50,EKVX,10.5 µM
same,TGI,EKVX,> 100 µM
same,GI50,SK-MEL-28,> 100 µM
same,TGI,SK-MEL-28,> 100 µM
same,GI50,HOP-92,2.7 µM
same,TGI,HOP-92,8.6 µM
same,GI50,NCI/ADR-RES,> 100 µM
same,TGI,NCI/ADR-RES,> 100 µM
same,"growth, % of control at 10 µM",[2],77%
same,GI50,M14,45.7 µM
same,TGI,M14,> 100 µM
same,GI50,BT-549,1.5 µM
same,TGI,BT-549,29.2 µM
same,GI50,[3],> 100 µM
same,TGI,[3],> 100 µM
same,GI50,PC-3,> 100 µM
same,TGI,PC-3,> 100 µM
same,GI50,UACC-62,> 100 µM
same,TGI,UACC-62,> 100 µM
same,GI50,HL-60(TB),26.7 µM
same,TGI,HL-60(TB),68 µM
